ChEMBL document CHEMBL1154842, “Synthesis, radiolabeling, and biological evaluation of (R)- and (S)-2-amino-3-[(18)F]fluoro-2-methylpropanoic acid (FAMP) and (R)- and (S)-3-[(18)F]fluoro-2-methyl-2-N-(methylamino)propanoic acid (NMeFAMP) as potential PET radioligands for imaging brain tumors” (J Med Chem, 2010)

Experiments:
[1] = test system: Pancreas; test: Biodistribution in pancreas of Fischer 344 rat bearing rat 9L cells at 20 uCi, iv after 30 mins; format: ADME, organism-based; details: in vivo, 0.5 h
Outline: (§1)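 Male Fischer 344 rats (200–250 g) carrying intracranial 9L gliosarcoma (5×10^4 cells implanted stereotactically, 10–12 days growth), under ketamine:xylazine anaesthesia. About 20 μCi tracer in 0.5 mL sterile saline given via tail-vein catheter. Groups of 4–5 were killed by intracardiac KCl at 15 (NMeFAMP only), 30, 60 or 120 min. Tissues were weighed and gamma-counted, decay-corrected, and reported as %ID/g, mean ± SD.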

[2] = test system: Pancreas; test: Biodistribution in pancreas of Fischer 344 rat bearing rat 9L cells at 20 uCi, iv after 60 mins; format: ADME, organism-based; details: in vivo, 1 h; outline: as §1
[3] = test system: Kidney; test: Biodistribution in kidney of Fischer 344 rat bearing rat 9L cells at 20 uCi, iv after 60 mins; format: ADME, organism-based; details: in vivo, 1 h; outline: as §1
[4] = Biodistribution in tumor of Fischer 344 rat bearing rat 9L cells at 20 uCi, iv after 30 mins; format: ADME, organism-based, Neoplasm; details: in vivo, 0.5 h; outline: as §1
[5] = test system: Bone; test: Biodistribution in bone of Fischer 344 rat bearing rat 9L cells at 20 uCi, iv after 15 mins; format: ADME, organism-based, Bone element; details: in vivo, 0.25 h; outline: as §1
[6] = test system: Heart; test: Biodistribution in heart of Fischer 344 rat bearing rat 9L cells at 20 uCi, iv after 60 mins; format: ADME, organism-based; details: in vivo, 1 h; outline: as §1
[7] = test system: Kidney; test: Biodistribution in kidney of Fischer 344 rat bearing rat 9L cells at 20 uCi, iv after 15 mins; format: ADME, organism-based; details: in vivo, 0.25 h; outline: as §1
[8] = test system: Heart; test: Biodistribution in heart of Fischer 344 rat bearing rat 9L cells at 20 uCi, iv after 120 mins; format: ADME, organism-based; details: in vivo, 2 h; outline: as §1
[9] = Ratio of drug level from tumor to brain of Fischer 344 rat bearing rat 9L cells at 20 uCi, iv after 120 mins; format: ADME, organism-based; details: in vivo, 2 h
[10] = test system: Spleen; test: Biodistribution in spleen of Fischer 344 rat bearing rat 9L cells at 20 uCi, iv after 30 mins; format: ADME, organism-based; details: in vivo, 0.5 h; outline: as §1
[11] = test system: Spleen; test: Biodistribution in spleen of Fischer 344 rat bearing rat 9L cells at 20 uCi, iv after 120 mins; format: ADME, organism-based; details: in vivo, 2 h; outline: as §1
[12] = test system: Brain; test: Biodistribution in brain of Fischer 344 rat bearing rat 9L cells at 20 uCi, iv after 30 mins; format: ADME, organism-based; details: in vivo, 0.5 h; outline: as §1
[13] = test system: Kidney; test: Biodistribution in kidney of Fischer 344 rat bearing rat 9L cells at 20 uCi, iv after 120 mins; format: ADME, organism-based; details: in vivo, 2 h; outline: as §1
[14] = test system: Bone; test: Biodistribution in bone of Fischer 344 rat bearing rat 9L cells at 20 uCi, iv after 120 mins; format: ADME, organism-based, Bone element; details: in vivo, 2 h; outline: as §1
[15] = test system: Lung; test: Biodistribution in lung of Fischer 344 rat bearing rat 9L cells at 20 uCi, iv after 120 mins; format: ADME, organism-based; details: in vivo, 2 h; outline: as §1
[16] = test system: Bone; test: Biodistribution in bone of Fischer 344 rat bearing rat 9L cells at 20 uCi, iv after 30 mins; format: ADME, organism-based, Bone element; details: in vivo, 0.5 h; outline: as §1
[17] = test system: Brain; test: Biodistribution in brain of Fischer 344 rat bearing rat 9L cells at 20 uCi, iv after 30 mins; details: in vivo, 0.5 h
[18] = test system: Heart; test: Biodistribution in heart of Fischer 344 rat bearing rat 9L cells at 20 uCi, iv after 30 mins; format: ADME, organism-based; details: in vivo, 0.5 h; outline: as §1
[19] = test system: Lung; test: Biodistribution in lung of Fischer 344 rat bearing rat 9L cells at 20 uCi, iv after 60 mins; format: ADME, organism-based; details: in vivo, 1 h; outline: as §1
[20] = Biodistribution in testis of Fischer 344 rat bearing rat 9L cells at 20 uCi, iv after 30 mins; format: ADME, organism-based; details: in vivo, 0.5 h; outline: as §1
[21] = test system: Liver; test: Biodistribution in liver of Fischer 344 rat bearing rat 9L cells at 20 uCi, iv after 120 mins; format: ADME, organism-based; details: in vivo, 2 h; outline: as §1
[22] = test system: Bone; test: Biodistribution in bone of Fischer 344 rat bearing rat 9L cells at 20 uCi, iv after 60 mins; format: ADME, organism-based, Bone element; details: in vivo, 1 h; outline: as §1
[23] = rat, in vivo, iv, 1 h
[24] = test system: Brain; test: Biodistribution in brain of Fischer 344 rat bearing rat 9L cells at 20 uCi, iv after 15 mins; details: in vivo
[25] = test system: Muscle tissue; test: Biodistribution in muscle of Fischer 344 rat bearing rat 9L cells at 20 uCi, iv after 15 mins; format: ADME, organism-based; details: in vivo, 0.25 h; outline: as §1
[26] = test system: Blood; test: Biodistribution in blood of Fischer 344 rat bearing rat 9L cells at 20 uCi, iv after 60 mins; format: ADME, organism-based; details: in vivo, 1 h; outline: as §1
[27] = test system: Liver; test: Biodistribution in liver of Fischer 344 rat bearing rat 9L cells at 20 uCi, iv after 30 mins; format: ADME, organism-based; details: in vivo, 0.5 h; outline: as §1
[28] = test system: Blood; test: Biodistribution in blood of Fischer 344 rat bearing rat 9L cells at 20 uCi, iv after 15 mins; format: ADME, organism-based; details: in vivo, 0.25 h; outline: as §1
[29] = Biodistribution in testis of Fischer 344 rat bearing rat 9L cells at 20 uCi, iv after 60 mins; format: ADME, organism-based; details: in vivo, 1 h; outline: as §1
[30] = Biodistribution in testis of Fischer 344 rat bearing rat 9L cells at 20 uCi, iv after 120 mins; format: ADME, organism-based; details: in vivo, 2 h; outline: as §1
[31] = test system: Muscle tissue; test: Biodistribution in muscle of Fischer 344 rat bearing rat 9L cells at 20 uCi, iv after 60 mins; format: ADME, organism-based; details: in vivo, 1 h; outline: as §1
[32] = test system: Kidney; test: Biodistribution in kidney of Fischer 344 rat bearing rat 9L cells at 20 uCi, iv after 30 mins; format: ADME, organism-based; details: in vivo, 0.5 h; outline: as §1
[33] = test system: Lung; test: Biodistribution in lung of Fischer 344 rat bearing rat 9L cells at 20 uCi, iv after 30 mins; format: ADME, organism-based; details: in vivo, 0.5 h; outline: as §1
[34] = test system: Pancreas; test: Biodistribution in pancreas of Fischer 344 rat bearing rat 9L cells at 20 uCi, iv after 120 mins; format: ADME, organism-based; details: in vivo, 2 h; outline: as §1
[35] = test system: Muscle tissue; test: Biodistribution in muscle of Fischer 344 rat bearing rat 9L cells at 20 uCi, iv after 120 mins; format: ADME, organism-based; details: in vivo, 2 h; outline: as §1
[36] = test system: Muscle tissue; test: Biodistribution in muscle of Fischer 344 rat bearing rat 9L cells at 20 uCi, iv after 30 mins; format: ADME, organism-based; details: in vivo, 0.5 h; outline: as §1
[37] = test system: Pancreas; test: Biodistribution in pancreas of Fischer 344 rat bearing rat 9L cells at 20 uCi, iv after 15 mins; format: ADME, organism-based; details: in vivo, 0.25 h; outline: as §1
[38] = test system: Liver; test: Biodistribution in liver of Fischer 344 rat bearing rat 9L cells at 20 uCi, iv after 15 mins; format: ADME, organism-based; details: in vivo, 0.25 h; outline: as §1
[39] = test system: Blood; test: Biodistribution in blood of Fischer 344 rat bearing rat 9L cells at 20 uCi, iv after 120 mins; format: ADME, organism-based; details: in vivo, 2 h; outline: as §1
[40] = Ratio of drug level from tumor to brain of Fischer 344 rat bearing rat 9L cells at 20 uCi, iv after 60 mins; details: in vivo, 1 h
[41] = test system: Lung; test: Biodistribution in lung of Fischer 344 rat bearing rat 9L cells at 20 uCi, iv after 15 mins; format: ADME, organism-based; details: in vivo, 0.25 h; outline: as §1
[42] = Biodistribution in testis of Fischer 344 rat bearing rat 9L cells at 20 uCi, iv after 15 mins; format: ADME, organism-based; details: in vivo, 0.25 h; outline: as §1
[43] = test system: Spleen; test: Biodistribution in spleen of Fischer 344 rat bearing rat 9L cells at 20 uCi, iv after 15 mins; format: ADME, organism-based; details: in vivo, 0.25 h; outline: as §1
[44] = test system: Heart; test: Biodistribution in heart of Fischer 344 rat bearing rat 9L cells at 20 uCi, iv after 15 mins; format: ADME, organism-based; details: in vivo, 0.25 h; outline: as §1
[45] = test system: Brain; test: Biodistribution in brain of Fischer 344 rat bearing rat 9L cells at 20 uCi, iv after 15 mins; format: ADME, organism-based; details: in vivo, 0.25 h; outline: as §1
[46] = rat, in vivo, iv, 1 h; remark: listed apart in the source
[47] = test system: Blood; test: Biodistribution in blood of Fischer 344 rat bearing rat 9L cells at 20 uCi, iv after 30 mins; format: ADME, organism-based; details: in vivo, 0.5 h; outline: as §1
[48] = test system: Liver; test: Biodistribution in liver of Fischer 344 rat bearing rat 9L cells at 20 uCi, iv after 60 mins; format: ADME, organism-based; details: in vivo, 1 h; outline: as §1
[49] = test system: Spleen; test: Biodistribution in spleen of Fischer 344 rat bearing rat 9L cells at 20 uCi, iv after 60 mins; format: ADME, organism-based; details: in vivo, 1 h; outline: as §1

SMILES: CN[C@@](C)(C[18F])C(=O)O.Cl
- Drug uptake [1]: 2.72 % ID/g
- Drug uptake [2]: 3.41 % ID/g
- Drug uptake [3]: 4.44 % ID/g
- Ratio [4]: 53.2
- Drug uptake [5]: 0.51 % ID/g
- Drug uptake [6]: 0.24 % ID/g
- Drug uptake [7]: 9.22 % ID/g
- Drug uptake [8]: 0.22 % ID/g
- Ratio [9]: 115.4
- Drug uptake [10]: 0.63 % ID/g
- Drug uptake [11]: 0.62 % ID/g
- Drug uptake [12]: 0.04 % ID/g
- Drug uptake [13]: 2.45 % ID/g
- Drug uptake [14]: 0.44 % ID/g
- Drug uptake [15]: 0.25 % ID/g
- Drug uptake [16]: 0.48 % ID/g
- Drug uptake [17]: 0.04 % ID/g
- Drug uptake [18]: 0.23 % ID/g
- Drug uptake [19]: 0.38 % ID/g
- Drug uptake [20]: 0.15 % ID/g
- Drug uptake [21]: 0.4 % ID/g
- Drug uptake [22]: 0.51 % ID/g
- Drug uptake [23]: 2.64 % ID/g
- Ratio [24]: 25
- Drug uptake [25]: 0.27 % ID/g
- Drug uptake [26]: 0.24 % ID/g
- Drug uptake [27]: 0.61 % ID/g
- Drug uptake [28]: 0.41 % ID/g
- Drug uptake [29]: 0.15 % ID/g
- Drug uptake [30]: 0.16 % ID/g
- Drug uptake [31]: 0.2 % ID/g
- Drug uptake [32]: 8.91 % ID/g
- Drug uptake [33]: 0.36 % ID/g
- Drug uptake [34]: 3.39 % ID/g
- Drug uptake [35]: 0.22 % ID/g
- Drug uptake [36]: 0.23 % ID/g
- Drug uptake [37]: 2.25 % ID/g
- Drug uptake [38]: 0.6 % ID/g
- Drug uptake [39]: 0.14 % ID/g
- Ratio [40]: 58.2
- Drug uptake [41]: 0.79 % ID/g
- Drug uptake [42]: 0.19 % ID/g
- Drug uptake [43]: 0.57 % ID/g
- Drug uptake [44]: 0.55 % ID/g
- Drug uptake [45]: 0.06 % ID/g
- Drug uptake [46]: 0.05 % ID/g
- Drug uptake [47]: 0.32 % ID/g
- Drug uptake [48]: 0.52 % ID/g
- Drug uptake [49]: 0.59 % ID/g
